{"source": "ChEMBL document CHEMBL1135865", "about": "“Novel guanidine-based inhibitors of inosine monophosphate dehydrogenase” (Bioorg Med Chem Lett, 2002)"}
{"target": "T1, Inosine-5'-monophosphate dehydrogenase 2 (Homo sapiens, UniProt P12268)", "assay": "In vitro inhibition of Inosine-5'-monophosphate dehydrogenase 2.", "summary_of_the_method": "(§1)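 Human type II IMPDH purified from E. coli expressing the gene; 40 nM enzyme, 400 µM IMP, 2 mM DTT in 0.1 M Tris, 0.1 M KCl, 3 mM EDTA pH 8.0; final DMSO 2.5%. Started with NAD (final 400 µM); after 2 h at 25 °C, NADH read at 340 nm.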", "units": {"IC50": "nM"}}
{"smiles": "COc1cc(NC(=NC#N)Nc2cccc(CNC(=O)NCC3CCCO3)c2)ccc1-c1cnco1", "note": "(stereo not drawn)", "IC50": 180}
{"smiles": "COc1cc(NC(=NC#N)Nc2cccc(CNC(=O)O[C@H]3CCOC3)c2)ccc1-c1cnco1", "IC50": 340}
{"smiles": "COc1cc(N/C(=N/c2cccnc2)NC#N)ccc1-c1cnco1", "IC50": 320}
{"smiles": "CCCCNC(=O)c1cccc(NC(=NC#N)Nc2ccc(-c3cnco3)c(OC)c2)c1", "IC50": 130}
{"smiles": "COc1cc(N/C(=N/c2cccc(C/N=C(\\NC#N)Oc3ccccc3)c2)NC#N)ccc1-c1cnco1", "IC50": 16}
{"smiles": "COc1cc(NC(=NC#N)Nc2ccccc2C)ccc1-c1cnco1", "IC50": 2200}
{"smiles": "CCOC(=O)N=C(Nc1cccc(C)c1)Nc1ccc(-c2cnco2)c(OC)c1", "IC50": 740}
{"smiles": "CN/C(=N\\c1ccc(-c2cnco2)c(OC)c1)Nc1cccc(C)c1", "IC50": "> 3000"}
{"smiles": "COc1cc(N=C(N)NC(=O)c2ccccc2)ccc1-c1cnco1", "IC50": 800}
{"smiles": "COc1cc(NC(=NC#N)Nc2ccccc2)ccc1-c1cnco1", "IC50": 250}
{"smiles": "COc1cc(NC(=O)Nc2cccc(C)c2)ccc1-c1cnco1", "IC50": 19}
{"smiles": "COc1cc(N=C(NC(C)=O)Nc2cccc(C)c2)ccc1-c1cnco1", "IC50": "> 1000"}
{"smiles": "COc1cc(NC(=NC#N)Nc2ccccn2)ccc1-c1cnco1", "IC50": 340}
{"smiles": "COc1cc(NC(=N)NC#N)ccc1-c1cnco1", "IC50": 330}
{"smiles": "COc1cc(NC(=NC#N)NCc2cccc(C)c2)ccc1-c1cnco1", "IC50": 1100}
{"smiles": "COc1cc(N/C(=N/C#N)Nc2ccc(C)cc2)ccc1-c1cnco1", "IC50": 1500}
{"smiles": "COc1cc(NC(=NC#N)Nc2cccc(C)c2)ccc1-c1cnco1", "IC50": 240}
{"smiles": "CON/C(=N\\c1ccc(-c2cnco2)c(OC)c1)Nc1cccc(C)c1", "IC50": 660}
{"smiles": "COc1cc(NC(=NC#N)Nc2cccc(OCCOc3ccccc3)c2)ccc1-c1cnco1", "IC50": 380}
{"smiles": "COc1cc(N/C(=N/c2cccc(CO)c2)NC#N)ccc1-c1cnco1", "IC50": 280}
{"test_system": "CCRF-CEM", "assay": "Inhibitory concentration against human T-lymphoblast CEM cell line (ATCC) by CEM proliferation assay.", "format": "functional, cell-based", "summary_of_the_method": "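CEM human T-lymphoblasts in RPMI 1640 with 10% heat-inactivated FBS plus penicillin/streptomycin, seeded 3000 cells/well with 0.5% DMSO. Compounds tested in triplicate from 10 uM top final concentration, 3-fold serial dilutions. Cells held 72 h in 5% CO2 humidified atmosphere. Viability measured by Alamar Blue (10% v/v, final 5 h), fluorescence at 530/590 nm.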", "units": {"IC50": "nM"}}
{"smiles": "COc1cc(N/C(=N/c2cccc(C/N=C(\\NC#N)Oc3ccccc3)c2)NC#N)ccc1-c1cnco1", "IC50": 410}
{"target": "T1, Inosine-5'-monophosphate dehydrogenase 2", "assay": "The compound was tested for it's in vitro inhibitor potency against inosine monophosphate dehydrogenase II (IMPDH II)", "summary_of_the_method": "as §1, with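 “nm. IC50 for 50% inhibition of NADH accumulation from 4-parameter logistic fit.” for “nm.”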", "units": {"IC50": "nM"}}
{"smiles": "COc1cc(N=C(N)Nc2cccc(C)c2)ccc1-c1cnco1", "IC50": "> 3000"}
{"smiles": "COc1cc(N/C(=N/C#N)Nc2cccc(CNC(=O)OCC3CCOC3)c2)ccc1-c1cnco1", "note": "(stereo not drawn)", "IC50": 110}
